This passage reports EC50 and Activity results from ChEMBL document CHEMBL3997800, “Discovery of Multitarget Agents Active as Broad-Spectrum Antivirals and Correctors of Cystic Fibrosis Transmembrane Conductance Regulator for Associated Pulmonary Diseases” (J Med Chem, 2017).

Experiment [1] deals with Enterovirus A71. Briefly: Antiviral activity against Enterovirus 71 TW/96016/08 clinical isolates incubated for 2 to 3 days. The experiment is classed as functional. The settings on record: Enterovirus A.
Experiment [2] has as its system Enterovirus A71. Description: Antiviral activity against Enterovirus 71 infected in RD cells assessed as reduction in virus-induced cytopathic effect incubated for 2 to 3 days. The experiment is classed as functional, cell-based. The settings on record: Enterovirus A, RD; read-out: EC50. The gist of the method: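 RD cells seeded at 20 000/well in MEM with 2% FCS and infected with EV71. Three 8-step 1:5 dilution series from 100 μM. Incubated 2-3 days until maximal CPE, then scored for CPE reduction. EC50 is the median of three dose-response curves.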

The next experiment deals with Echovirus E11. Description: Antiviral activity against Echovirus 11 after 2 to 3 days. The experiment is classed as functional. The conditions noted are these: Enterovirus B.
Experiment [3] addresses PI3-kinase p110-alpha/p85-alpha (Homo sapiens) (UniProt P27986+P42336). Description: Inhibition of full length recombinant human N-terminal His6-tagged PI3Kalpha (1 to 1068 residues)/full length human N-terminal myc-tagged P85alpha (1 to 724 residues) expressed in Sf9 insect cells assessed as residual activity at 100 uM using PI : PS as substrate in presence of [gamma-33P]-ATP by scintillation counting method relative to control.

The target in experiment [4] is Focal adhesion kinase 1 (Homo sapiens) (UniProt Q05397). Description: Inhibition of […] recombinant human FAK (393 to 698 residues) expressed in baculovirus infected sf9 cells assessed as residual activity at 100 uM using poly(Glu,Tyr)4:1 as substrate by ADP-Glo bioluminescence assay relative to control relative to control. The gist of the method:
(§1)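 Kinase reactions followed manufacturer's instructions with 10-50 ng enzyme, in 10 µL for 10 min at 30 °C; NP-40 or BSA added for some kinases. Compound at 100 µM. Residual activity is the mean of two independent replicates.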
A general note: In ADP-Glo the light output rises with the ADP produced.

Experiment [5] has as its target Dual specificity tyrosine-phosphorylation-regulated kinase 1A (Homo sapiens) (UniProt Q13627). Description: Inhibition of human DYRK1A assessed as residual activity at 100 uM by ADP-Glo bioluminescence assay relative to control relative to control. The gist of the method:
as §1

Experiment [6] has as its target Tyrosine-protein kinase ABL1 (Homo sapiens) (UniProt P00519). Briefly: Inhibition of full length ABL (unknown origin) assessed as residual activity at 100 uM by ADP-Glo bioluminescence assay relative to control relative to control. The gist of the method: as §1
Experiment [7] deals with CDK9/cyclin T1 (Homo sapiens) (UniProt O60563+P50750). Description: Inhibition of CDK9/cyclin T1 (unknown origin) assessed as residual activity at 100 uM by ADP-Glo bioluminescence assay relative to control relative to control. The class given is protein-complex assay. The gist of the method: as §1
The target in experiment [8] is CDK6/cyclin D1 (Homo sapiens) (UniProt P24385+Q00534). Briefly: Inhibition of CDK6/cyclin D1 (unknown origin) assessed as residual activity at 100 uM by ADP-Glo bioluminescence assay relative to control relative to control. The class given is protein-complex assay. The gist of the method: as §1

Sequence of Tyrosine-protein kinase ABL1 (Homo sapiens) (P00519 whole entry): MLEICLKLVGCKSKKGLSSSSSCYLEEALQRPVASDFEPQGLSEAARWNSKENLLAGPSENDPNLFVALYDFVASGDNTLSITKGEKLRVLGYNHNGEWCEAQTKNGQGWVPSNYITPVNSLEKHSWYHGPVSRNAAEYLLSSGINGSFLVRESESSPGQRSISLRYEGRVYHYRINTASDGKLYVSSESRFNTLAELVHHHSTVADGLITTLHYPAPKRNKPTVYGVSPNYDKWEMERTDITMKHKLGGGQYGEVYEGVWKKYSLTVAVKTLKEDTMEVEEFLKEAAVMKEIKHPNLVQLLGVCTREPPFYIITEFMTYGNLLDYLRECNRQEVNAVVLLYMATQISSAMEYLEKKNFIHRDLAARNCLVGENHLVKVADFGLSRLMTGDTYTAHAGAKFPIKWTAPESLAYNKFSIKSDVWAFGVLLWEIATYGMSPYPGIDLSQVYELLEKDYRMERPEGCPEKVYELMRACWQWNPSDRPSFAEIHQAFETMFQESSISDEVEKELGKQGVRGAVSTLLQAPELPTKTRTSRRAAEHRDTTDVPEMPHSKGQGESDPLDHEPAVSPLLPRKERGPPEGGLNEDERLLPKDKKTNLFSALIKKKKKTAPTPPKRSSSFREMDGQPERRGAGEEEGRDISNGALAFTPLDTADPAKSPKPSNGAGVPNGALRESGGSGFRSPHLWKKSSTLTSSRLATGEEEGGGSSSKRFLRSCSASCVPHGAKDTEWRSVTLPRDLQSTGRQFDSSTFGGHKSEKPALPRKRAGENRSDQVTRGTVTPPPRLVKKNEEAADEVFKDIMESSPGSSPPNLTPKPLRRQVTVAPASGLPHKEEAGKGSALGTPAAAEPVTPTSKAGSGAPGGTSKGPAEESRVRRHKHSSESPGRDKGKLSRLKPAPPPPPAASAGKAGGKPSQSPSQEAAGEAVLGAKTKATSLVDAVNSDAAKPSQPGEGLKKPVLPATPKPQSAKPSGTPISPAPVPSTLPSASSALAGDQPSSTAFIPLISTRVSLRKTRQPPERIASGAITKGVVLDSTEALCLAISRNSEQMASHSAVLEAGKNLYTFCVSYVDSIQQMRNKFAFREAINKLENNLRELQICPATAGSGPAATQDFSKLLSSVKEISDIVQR
Sequence of Focal adhesion kinase 1 (Homo sapiens) (Q05397 2-1052 limits assumed): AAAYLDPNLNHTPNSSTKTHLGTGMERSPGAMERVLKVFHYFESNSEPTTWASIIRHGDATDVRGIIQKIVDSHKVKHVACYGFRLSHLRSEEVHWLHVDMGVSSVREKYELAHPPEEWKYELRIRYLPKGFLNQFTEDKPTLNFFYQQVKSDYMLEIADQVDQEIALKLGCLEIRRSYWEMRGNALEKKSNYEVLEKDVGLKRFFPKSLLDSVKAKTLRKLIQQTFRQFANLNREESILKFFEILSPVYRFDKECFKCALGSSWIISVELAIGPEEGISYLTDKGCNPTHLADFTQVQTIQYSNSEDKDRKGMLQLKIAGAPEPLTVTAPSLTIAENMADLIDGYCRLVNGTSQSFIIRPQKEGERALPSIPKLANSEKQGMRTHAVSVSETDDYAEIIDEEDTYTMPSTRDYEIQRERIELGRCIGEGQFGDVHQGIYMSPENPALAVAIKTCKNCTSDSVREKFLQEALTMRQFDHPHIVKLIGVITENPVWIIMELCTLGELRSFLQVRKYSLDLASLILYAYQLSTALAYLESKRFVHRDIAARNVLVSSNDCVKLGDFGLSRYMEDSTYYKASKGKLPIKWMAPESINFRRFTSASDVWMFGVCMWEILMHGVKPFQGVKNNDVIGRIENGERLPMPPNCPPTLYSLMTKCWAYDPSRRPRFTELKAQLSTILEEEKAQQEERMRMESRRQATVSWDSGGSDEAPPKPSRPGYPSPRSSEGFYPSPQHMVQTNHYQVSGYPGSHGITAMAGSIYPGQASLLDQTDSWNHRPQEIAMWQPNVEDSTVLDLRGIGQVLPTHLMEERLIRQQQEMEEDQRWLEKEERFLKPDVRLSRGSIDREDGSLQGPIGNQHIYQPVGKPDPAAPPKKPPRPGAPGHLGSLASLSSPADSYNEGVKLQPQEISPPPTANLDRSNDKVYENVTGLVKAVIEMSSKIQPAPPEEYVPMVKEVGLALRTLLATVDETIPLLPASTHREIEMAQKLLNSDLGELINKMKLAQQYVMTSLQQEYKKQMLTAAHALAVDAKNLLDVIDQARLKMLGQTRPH

The EC50 is the midpoint of the concentration-response curve. As to `CC(=O)c1cccc(Nc2nc(-c3sc(NC(=O)OC(C)(C)C)nc3C)cs2)c1`, the EC50 stood at 21000 nM with Enterovirus A71 [1], 1420 nM in the experiment on Enterovirus A71 [2] and 2930 nM with Echovirus E11. For the same compound, the Activity in experiment [3] turned out to be 64%; in [4], 82%; in experiment [5], 88%; in [6], 53%; in experiment [7], 57%; in [8], 25%.
